Assay results collected from several papers.
Compare with care: the assays were run in different laboratories.
SIRT6: NAD-dependent protein deacylase sirtuin-6 (SIRT6, Homo sapiens, UniProt Q8N6T7)
Plasmepsin II: Plasmepsin II (Plasmodium falciparum, UniProt P46925)
SCN5A: Sodium channel protein type 5 subunit alpha (SCN5A, Homo sapiens, UniProt Q14524)
CCR2: C-C chemokine receptor type 2 (CCR2, Homo sapiens, UniProt P41597)
HTR6: 5-hydroxytryptamine receptor 6 (HTR6, Homo sapiens, UniProt P50406)
PTAFR: Platelet-activating factor receptor (PTAFR, Homo sapiens, UniProt P25105)
CCR5: C-C chemokine receptor type 5 (CCR5, Homo sapiens, UniProt P51681)

`CNC(=O)c1cc2c(Oc3ccc(NC(=O)C4(C(=O)Nc5ccc(F)cc5)CC4)cc3)ccnc2cc1OC` gave an inhibition of 99% (Angiopoietin-1 receptor (TEK, Homo sapiens, UniProt Q02763, R849W); enzyme activity, inhibitor, radiometric; 1 µM).
For `Cc1cccc(CONC(=O)c2ccc(C(N)=O)cc2)c1`, the inhibition was 84% (SIRT6; enzyme activity, inhibitor, fluorescence; 100 µM).
With `CSSc1ccccc1C(=O)O` the inhibition was 100% (Cathepsin B (CTSB, Homo sapiens, UniProt P07858); enzyme activity, inhibitor, fluorescence; 20 µM).
With `O=[N+]([O-])c1ccc(N2CCN(CCC(O)c3ccc(F)cc3)CC2)c(C(F)(F)F)c1` (stereo not drawn) the inhibition was 0% (Plasmepsin II; enzyme activity, inhibitor; 5 µM).
`CC(C)(C)c1ccc(CONC(=O)c2ccc(C(N)=O)cc2)cc1` has an inhibition of 95.1% (SIRT6; enzyme activity, inhibitor, fluorescence; 100 µM).
The inhibition of `O=c1c2ccccc2c(Cc2ccc(Cl)cc2)nn1C1CCCNCC1` (stereo not drawn) is reported as 62% (SCN5A; ion current, inhibitor, patch clamp; CHO; 10 µM).
The inhibition of `CN(Cc1ccc(NC(=O)C2=Cc3cc(-c4ccc(OCCCO)cc4)ccc3CCC2)cc1)C1CCOCC1` is reported as 51% (CCR2; ligand displacement, radioligand; 1 µM, cell membranes).
`NC(=O)c1ccc(C(=O)NOCc2ccc(Sc3ccccc3Cl)c(C(F)(F)F)c2)cc1` has an inhibition of 99.1% (SIRT6; enzyme activity, inhibitor, fluorescence; 100 µM).
`CCN(CC)c1ccc(C2Nc3ccc(C(=O)c4ccccc4)cc3NC3=C2C(=O)CC(C)(C)C3)cc1` (stereo not drawn) gave an inhibition of 30% (HTR6; ligand displacement, radioligand; 10 µM).
For `Cc1ccc(Sc2ccc(CONC(=O)c3ccc(C(N)=O)cc3)cc2C(F)(F)F)cc1`, the inhibition was 98.6% (SIRT6; enzyme activity, inhibitor, fluorescence; 100 µM).
The inhibition of `O=C(NCCNC(=O)c1n[nH]c(=O)c2ccccc12)c1cccc(CN2C(=O)CNC2=O)c1` is reported as roughly 50% (Poly [ADP-ribose] polymerase 2 (PARP2, Homo sapiens, UniProt Q9UGN5); enzyme activity, inhibitor; 0.5 µM).
`NC(=O)c1ccc(C(=O)NOCc2ccc3sc4ccccc4c3c2)cc1` has an inhibition of 96.2% (SIRT6; enzyme activity, inhibitor, fluorescence; 100 µM).
With `O=[N+]([O-])c1ccc(N2CCN(CCC(O)c3csc4ccc(F)cc34)CC2)c(C(F)(F)F)c1` (stereo not drawn) the inhibition was 13% (Plasmepsin II; enzyme activity, inhibitor; 5 µM).
For `CCN(Cc1ccccc1C(F)(F)F)C(=O)C1CCN(S(=O)(=O)c2ccc3[nH]ncc3c2)CC1`, the inhibition was 7% (PTAFR; ligand displacement, radioligand; 10 µM).
With `N=c1n(CCN2CCCCC2)c2ccccc2n1CC(O)c1cccc(Br)c1` (stereo not drawn) the inhibition was 66% (SCN5A; ion current, inhibitor, patch clamp; CHO; 10 µM).
With `NC(=O)c1ccc(C(=O)NOCc2ccc(-n3cccn3)cc2)cc1` the inhibition was 91.8% (SIRT6; enzyme activity, inhibitor, fluorescence; 100 µM).
`CC/C(=N\NC(=O)NCc1cccc(O)c1)c1ccc(O)c(C)c1O` has an inhibition of 0.4% (ALK tyrosine kinase receptor (ALK, Homo sapiens, UniProt Q9UM73, G1269A); enzyme activity, inhibitor; 0.1 µM).
With `O=C(Nc1ccc(S(=O)(=O)N2CCC(Cl)CC2)cc1)c1ccc([N+](=O)[O-])o1` the inhibition was 39% (PTAFR; ligand displacement, radioligand; 10 µM).
`OCc1cc(C(O)CNCCCCCCOCCCCc2ccccc2)ccc1O` (stereo not drawn) gave an inhibition of 60% (CCR5; calcium signal, antagonist; U87/CD4/CCR5; 100 µM).
For `CN(Cc1ccc(NC(=O)C2=Cc3cc(-c4ccc(OCCCCCO)cc4)ccc3CCC2)cc1)C1CCOCC1`, the inhibition was 53% (CCR2; ligand displacement, radioligand; 1 µM, cell membranes).
With `CCCCCCOc1c(OC)cc2c3c1-c1cc4c(cc1CC3N(C)CC2c1ccccc1)OCO4` (stereo not drawn) the inhibition was -14.6% (5-hydroxytryptamine receptor 7 (HTR7, Homo sapiens, UniProt P34969); ligand displacement, radioligand; 10 µM).
The inhibition of `C/C(=C\C(=O)OCCCCCCCCC(=O)O)C[C@@H]1OC[C@H](C[C@@H]2O[C@H]2[C@@H](C)[C@H](C)O)[C@@H](O)[C@H]1O` is reported as 52% (CCR5; calcium signal, antagonist; U87/CD4/CCR5; 0.8 µM).
For `CN(C)C1CCN(CC#Cc2nn(C3CCCC3)c3nc(NCc4ccccc4)ncc23)C1` (stereo not drawn), the inhibition was 2% (Serine/threonine-protein kinase pim-1 (PIM1, Homo sapiens, UniProt P11309); enzyme activity, inhibitor, FRET; 10 µM).
`OC(CCN1CCN(c2ccc(C(F)(F)F)cc2)CC1)c1csc2ccc(F)cc12` (stereo not drawn) has an inhibition of 0% (Plasmepsin II; enzyme activity, inhibitor; 5 µM).
For `Ic1cccc2cnccc12`, the inhibition was 7% (Protein mono-ADP-ribosyltransferase PARP14 (PARP14, Homo sapiens, UniProt Q460N5); enzyme activity, inhibitor; 10 µM).
`O=C(NC1CCC1)[C@H](Cc1c[nH]c2ccccc12)NC(=O)[C@H](CCCCNC(=S)NCCc1nnn[nH]1)NS(=O)(=O)c1cccc(F)c1` gave an inhibition of 6% (SIRT6; enzyme activity, inhibitor; 10 µM).
With `NC(=O)c1ccc(C(=O)NOCc2ccc(Sc3cccc(F)c3)c(C(F)(F)F)c2)cc1` the inhibition was 97.6% (SIRT6; enzyme activity, inhibitor, fluorescence; 100 µM).
`O=C(c1ccc(F)cc1)N(Cc1ccccc1)C1CCCCC1` has an inhibition of 6% (PTAFR; cell-free assay; 10 µM).
`O=C(NOCc1ccc(C(F)(F)F)cc1)c1ccc(-c2nn[nH]n2)cc1` has an inhibition of 4.2% (SIRT6; enzyme activity, inhibitor, fluorescence; 100 µM).
For `N#Cc1cc(Cn2c(N3CCCC3)nc3ccccc32)ccc1F`, the inhibition was 6.5% (HTR6; ligand displacement; 10 µM).
